Measurements published in PubChem BioAssay AID489030 (Sanford-Burnham Center for Chemical Genomics, 2010).
Among all 330,000 compounds or so, about 2,400 (0.73%) were called active. For the sample, actives were picked, then their nearest neighbours and some compounds at random. Values without a mark were called inactive. Rule for the calls: active = inhibition of at least 40% at 20 µM; inactive = the rest.

Each compound was assayed against Apoptotic protease-activating factor 1 (Homo sapiens) (UniProt O14727) (assay: inhibitors of human Apaf-1 apoptosome, primary screen, biochemical, DEVD-Rh110 fluorescence, uHTS (AID 489030;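 note: plate controls were DMSO wells for no effect and DEVD-CHO caspase inhibitor wells for full effect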)). Details: reconstituted apoptosome caspase-3 activity, at 20 µM, stronger effect = higher value.
Summary of the method: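 detection = Rh110 fluorescence intensity | test system = biochemical Apaf-1 apoptosome reconstitution | also added = cytochrome c and DEVD-Rh110 substrate | schedule = 30 min plus 50 min, RT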

Chain of Apoptotic protease-activating factor 1 (Homo sapiens) (O14727 whole entry, looked up): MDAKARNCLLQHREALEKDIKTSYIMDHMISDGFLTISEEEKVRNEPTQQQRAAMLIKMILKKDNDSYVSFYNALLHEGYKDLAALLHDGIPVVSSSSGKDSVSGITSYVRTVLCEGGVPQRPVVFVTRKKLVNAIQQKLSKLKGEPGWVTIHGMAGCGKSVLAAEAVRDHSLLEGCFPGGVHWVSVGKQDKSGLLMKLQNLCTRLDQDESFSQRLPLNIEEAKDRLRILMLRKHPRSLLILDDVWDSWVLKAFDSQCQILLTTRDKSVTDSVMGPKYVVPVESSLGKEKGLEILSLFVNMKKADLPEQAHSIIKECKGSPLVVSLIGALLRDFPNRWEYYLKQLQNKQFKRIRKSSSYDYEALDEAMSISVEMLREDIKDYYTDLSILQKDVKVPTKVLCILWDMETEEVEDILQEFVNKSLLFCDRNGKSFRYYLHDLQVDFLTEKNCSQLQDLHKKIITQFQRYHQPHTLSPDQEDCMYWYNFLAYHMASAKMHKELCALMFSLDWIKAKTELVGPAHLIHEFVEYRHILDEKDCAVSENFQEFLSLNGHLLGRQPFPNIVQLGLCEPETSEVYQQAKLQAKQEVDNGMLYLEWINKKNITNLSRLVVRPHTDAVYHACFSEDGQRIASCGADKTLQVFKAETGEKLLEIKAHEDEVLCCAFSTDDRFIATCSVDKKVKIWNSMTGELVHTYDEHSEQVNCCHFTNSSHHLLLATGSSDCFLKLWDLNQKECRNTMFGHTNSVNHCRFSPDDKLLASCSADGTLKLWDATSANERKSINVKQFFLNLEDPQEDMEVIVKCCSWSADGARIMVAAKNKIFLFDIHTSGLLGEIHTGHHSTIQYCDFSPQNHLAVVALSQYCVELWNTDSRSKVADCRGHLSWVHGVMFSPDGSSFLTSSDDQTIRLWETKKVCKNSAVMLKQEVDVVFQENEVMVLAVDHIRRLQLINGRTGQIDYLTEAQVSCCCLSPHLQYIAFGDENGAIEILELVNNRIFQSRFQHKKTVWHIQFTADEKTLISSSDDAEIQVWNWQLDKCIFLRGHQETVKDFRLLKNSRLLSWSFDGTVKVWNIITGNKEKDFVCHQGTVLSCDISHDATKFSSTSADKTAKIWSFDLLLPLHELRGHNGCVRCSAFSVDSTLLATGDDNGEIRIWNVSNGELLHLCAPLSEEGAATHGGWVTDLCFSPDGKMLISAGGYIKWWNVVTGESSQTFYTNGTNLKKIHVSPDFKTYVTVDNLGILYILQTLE

Row | Compound | inhibition
1 | C/C(=N\NC(=O)c1cc(-c2ccc(O)cc2)nc2ccccc12)c1cccnc1 | 7.65%
2 | CN(C)c1ccc(/C=N/Nc2cc(N3CCOCC3)nc(N3CCOCC3)n2)cc1 | 1.31%
3 | CC(C)Cn1c(N)c(C(=O)NCc2cccs2)c2nc3ccccc3nc21 | 63.4% (active)
4 | O=C(NCCCn1ccnc1)c1cc2c(s1)CCCC2 | 11.9%
5 | C#CCOCCOCCOCCNc1nc(N2CCN(C(=O)[C@H](CCCCN)n3cc(CCC(=O)O)nn3)CC2)nc(N2CCN(C(=O)[C@H](CCCCN)n3cc(CC(C)O)nn3)CC2)n1 (stereo partly drawn) | -2.94%
6 | CCN(CC)CCCSc1nc2ccccc2s1 | -0.516%
7 | COCC(C)OC(=O)c1c(N)n(CCCN2CCOCC2)c2nc3ccccc3nc12 (stereo not drawn) | 50.9% (active)
8 | C=CCOc1c(Br)cc(/C=N\n2nnnc2N)cc1OC | 2.56%
9 | O=C(CN1CCOCC1)N/N=C/c1ccc(-c2ccc(Br)cc2)o1 | -12%
10 | COC(=O)c1ccccc1NC(=O)CN(Cc1ccccc1)S(C)(=O)=O | -17.6%
11 | C=CCn1c(C(C)NC(=O)CC)nc2ccccc21 (stereo not drawn) | -0.828%
12 | O=C(O)c1ccc(NC(=O)c2ccc(COc3ccc(Cl)cc3)o2)cc1 | 3.81%
13 | CCn1cc(CN2CCC(C(=O)Nc3cccc(-c4cccc(Cl)c4)c3)CC2)cn1 | 33.8%
14 | CN(C)CCCN(C(=O)c1ccc(S(=O)(=O)N2CCCc3ccccc32)cc1)c1nc2ccc(F)cc2s1 | 23.6%
15 | CCOC(=O)c1sc(C)c2c1NC(C)(c1cccc3ccccc13)NC2=O (stereo not drawn) | 28%
16 | CN(CC(=O)NC1CCCC1)S(=O)(=O)c1cnc[nH]1 | -3.15%
17 | Cc1[nH]n(-c2ccccc2)c(=O)c1/C=N/NC(=O)c1ccoc1C | 61.5% (active)
18 | COc1ccccc1-c1sc2ccccc2c1-c1ccc(C(C)=O)cc1 | 21.9%
19 | O=C(NN1C(=O)C2C3C=CC(C4CC34)C2C1=O)c1ccc(Cl)cc1 (stereo not drawn) | 5.04%
20 | O=C(Nc1cccc(-c2cccc(Cl)c2)c1)C1CCN(C2CCC2)CC1 | 25.3%
21 | CC(C)c1ccc2oc(=O)cc(CN3CCN(Cc4ccccc4)CC3)c2c1 | 19.2%
22 | COc1ccc(C(=O)NNc2cc(C)nc(NNC(=O)c3ccc(OC)cc3)n2)cc1 | 8.09%

Row | Compound | inhibition
23 | C=CCNc1nc(N)c(C(=C(C#N)C#N)c2ccccc2)s1 | 10.1%
24 | Cc1c(-c2nn(C)c(=O)c3ccccc23)oc2ccc(F)cc2c1=O | 82% (active)
25 | CC(CN1CCOCC1)OC(=O)c1ccc(C(C)(C)C)cc1 (stereo not drawn) | 15.5%
26 | CCCC(NS(=O)(=O)c1ccc(OC)cc1)C(=O)O (stereo not drawn) | -6.54%
27 | COc1ccc(C2=NOC3(CC(=O)N(c4ccc(Cl)cc4)C3=O)C2)c(OC)c1 (stereo not drawn) | 5.23%
28 | COc1ccc(C(CNC(=O)c2ccc(S(=O)(=O)Nc3ccccc3F)cc2)N(C)C)cc1 (stereo not drawn) | 56.5% (active)
29 | COC(=O)c1nn(-c2cccc(Cl)c2)ccc1=O | -6.21%
30 | Cc1cccc(/C(N)=N/OC(=O)c2ccccc2Cl)c1 | 11.3%
31 | C#CCOCCOCCOCCNc1nc(N2CCN(C(=O)[C@H](CCC(=O)O)n3cc(C(N)CO)nn3)CC2)nc(N2CCN(C(=O)[C@H](CCCCN)n3cc(C(N)CC(C)C)nn3)CC2)n1 (stereo partly drawn) | 2.63%
32 | Cn1c(=O)n(C)c2cc(NS(=O)(=O)c3ccc(F)cc3)ccc21 | 1.91%
33 | CC(C)[C@@H]1COC(c2cccc(C3=N[C@H](C(C)C)CO3)c2)=N1 | 9.42%
34 | COCCC(=O)Nc1ccc2c(c1)CN(C(=O)CCOC)CC2 | -12.8%
35 | CN(C)c1ccnc(Oc2ccc(F)cc2)c1C#N | -5.43%
36 | CCOc1c2ccc(C(=O)NC3CCCc4ccccc43)cc2nn1CC (stereo not drawn) | 5.11%
37 | Cc1ccc(NC(=O)C(C)c2cccc(C(=O)c3ccccc3)c2)cc1 (stereo not drawn) | -10.9%
38 | Cc1ccsc1/C=N/NC(=O)Cc1cc(=O)[nH][nH]1 | 58.3% (active)
39 | CC1CC(=S)Nc2ccccc2N1Cc1ccccc1 (stereo not drawn) | 41.4% (active)
40 | COCCNC(=O)c1snc2ccc(Cl)cc12 | -26%
41 | CCCOC(=O)c1c(NC(=O)c2cnn3c2NC(c2ccccc2)CC3C(F)(F)F)sc2c1CCCC2 (stereo not drawn) | -7.9%
42 | C#CCOCCOCCOCCNc1nc(N2CCN(C(=O)C([C@@H](C)CC)n3cc(C(N)COC(=O)C(F)(F)F)nn3)CC2)nc(N2CCN(C(=O)[C@H](CCCCN)n3cc(C(N)CC(C)C)nn3)CC2)n1 (stereo partly drawn) | 4.38%
43 | O=S(=O)(Nc1ccc(O)c2ccccc12)c1ccc(OC(F)(F)F)cc1 | 60.9% (active)
